Reference: ChEMBL document CHEMBL4627410, “Discovery of an Orally Active Small-Molecule Tumor Necrosis Factor-α Inhibitor” (J Med Chem, 2020)
Activity calls are given as the source filed them. The calls are words filed in the database; no cut-off is given here.

Key:
Tumor necrosis factor [1] = molecular target: T1, Tumor necrosis factor (Homo sapiens, UniProt P01375); assay: Binding affinity to recombinant TNFalpha (unknown origin) expressed in Escherichia coli BL21 (DE3) incubated for 10 mins by MST assay
Mus musculus [2] = assay: Antiinflammatory activity in Balb/c mouse model of Imiquimod-induced psoriasis-like skin lesions assessed as reduction of serum IL6 level at 5 mg/kg, ig by ELISA; format: functional, organism-based
Summary of the method: (§1)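 Back skin shaved (5 cm × 4 cm) under isoflurane. Two days later, 5% imiquimod cream applied topically for 6 consecutive days; controls received base cream. Dosing by gavage, with prednisone 5 mg/kg as reference, n=10 per group. Erythema and scaling scored daily and blinded, 0–4. On day 7: spleen index, serum IL-1β and IL-6 by ELISA, and 3 µm H&E back-skin sections. Means ± SD.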

Mus musculus [3] = assay: Antiinflammatory activity in Balb/c mouse model of collagen-induced arthritis assessed as reduction in degree of cartilage and bone destruction and inflammation at 5 mg/kg, ig for 2 weeks by H and E staining based histopathological analysis; format: functional, organism-based
Summary of the method: (§2)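 Balb/c mice immunized intradermally at the tail base with bovine type II collagen emulsified 1:1 in complete Freund's adjuvant (1 mg/mL, 0.1 mL), with the same boost on day 14. Gavage dosing for 2 weeks; prednisone 5 mg/kg i.g. as reference. Non-immunized normal group included, n=10 per group. Outcomes: four-paw arthritis score, blinded, maximum 16. Spleen index = spleen weight/body weight. Serum cytokines by ELISA. Right hind limb fixed in 4% paraformaldehyde, decalcified 30 days in 12.5% EDTA pH 7.0, 6–8 μm H&E sections graded blindly 0–3.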

Mus musculus [4] = assay: Antiinflammatory activity in Balb/c mouse model of Imiquimod-induced psoriasis-like skin lesions assessed as reduction of serum IL-1beta level at 5 mg/kg, ig by ELISA; format: functional, organism-based; summary of the method: as §1
Mus musculus [5] = assay: Antiinflammatory activity in Balb/c mouse model of Imiquimod-induced psoriasis-like skin lesions assessed as reduction of serum IL-1beta level at 25 to 50 mg/kg, ig by ELISA; format: functional, organism-based; summary of the method: as §1
Mus musculus [6] = assay: Antiinflammatory activity in Balb/c mouse model of collagen-induced arthritis assessed as reduction in serum IFNgamma level at 25 to 50 mg/kg, ig for 2 weeks by ELISA; format: functional, organism-based; summary of the method: as §2
Mus musculus [7] = assay: Antiinflammatory activity in Balb/c mouse model of endotoxemia assessed as reduction in emergence of hemorrhagic necrosis at 25 mg/kg, ig pre-treated 2 hrs before LPS injection and measured 12 to 96 hrs post LPS challenge by H and E staining based histopathological analysis; format: functional, organism-based
Summary of the method: (§3)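 Endotoxemia induced with LPS 15 mg/kg i.p., n=10 per group; controls received saline i.p. Gavage dose given 2 h before LPS, then again at 12, 24, 48, 72 and 96 h. Survival followed daily for up to 2 weeks. Liver and lung fixed in 10% formalin and sections stained with H&E. Means ± SD.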

[8] = molecular target: T2, Tumor necrosis factor (Mus musculus) (UniProt P06804); assay: (§4) Inhibition of TNF-alpha in mouse RAW264.7 cells assessed as inhibition of LPS-induced IKBalpha phosphorylation at 5 to 20 uM pre-incubated for 12 hrs before LPS stimulation for 2 hrs by Western blot analysis; format: cell-based
T2 sequence (whole entry): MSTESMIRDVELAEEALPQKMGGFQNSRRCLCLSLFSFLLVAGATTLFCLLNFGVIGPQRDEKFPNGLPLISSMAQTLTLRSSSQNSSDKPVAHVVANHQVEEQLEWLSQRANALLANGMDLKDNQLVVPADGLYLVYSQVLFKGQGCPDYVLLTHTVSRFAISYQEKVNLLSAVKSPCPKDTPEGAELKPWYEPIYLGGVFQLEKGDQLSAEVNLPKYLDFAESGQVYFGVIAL
Summary of the method: (§5)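 RAW264.7 cells (5×10^4 cells/mL) cultured overnight. Compound at 5, 10 or 20 µM for 12 h, then LPS 1 µg/mL for 2 h. Lysed in RIPA, protein equalized by BCA, run on 12% SDS-PAGE. Immunoblotted for IκBα and p-IκBα, ECL detection.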

Mus musculus [9] = assay: Antiinflammatory activity in Balb/c mouse model of endotoxemia assessed as reduction in liver damage at 25 mg/kg, ig pre-treated 2 hrs before LPS injection and measured 12 to 96 hrs post LPS challenge by H and E staining based histopathological analysis; format: functional, organism-based; summary of the method: as §3
[10] = molecular target: T2, Tumor necrosis factor (Mus musculus); assay: Inhibition of TNF-alpha in mouse RAW264.7 cells assessed as inhibition of NFkappB/p65 nuclear translocation at 5 to 20 uM by DAPI staining based microscopy; format: cell-based
Summary of the method: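 RAW264.7 cells grown to 50–70% confluence in glass chambers. Pretreated 12 h with DMSO or compound, then TNF-α 10 ng/mL for 2 h. Fixed in 4% paraformaldehyde, permeabilized with 0.25% Triton X-100, blocked with BSA. Stained with anti-p65 (1:1000, 4 °C overnight), fluorescent secondary (1:500) and DAPI nuclear stain. Imaged by fluorescence microscopy.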

Tumor necrosis factor [11] = molecular target: T1, Tumor necrosis factor; assay: Binding affinity to recombinant TNFalpha (unknown origin) expressed in Escherichia coli BL21 (DE3) assessed as increase in TNF-alpha thermal stability by measuring tolerated temperature (reference value: 90 degC)
Mus musculus [12] = assay: Antiinflammatory activity in Balb/c mouse assessed as inhibition of LPS-induced IL6 production at 25 to 50 mg/kg, po pre-treated 90 mins before LPS injection and measured after 4 hrs by sandwich ELISA; format: functional, organism-based
Summary of the method: (§6)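 Male Balb/c mice, 7–8 weeks old, randomized into control, LPS and two dose groups. Oral dosing 90 min before LPS (1.5 mg/kg, i.p.). Serum taken from clotted blood 4 h after LPS and stored at -80 °C. IL-1β and IL-6 measured by sandwich ELISA. At least six mice per group, each sample run in duplicate.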

Mus musculus [13] = assay: Antiinflammatory activity in Balb/c mouse model of collagen-induced arthritis assessed as increase in serum IL10 level at 25 to 50 mg/kg, ig for 2 weeks by ELISA; format: functional, organism-based; summary of the method: as §2
Mus musculus [14] = assay: Antiinflammatory activity in Balb/c mouse model of collagen-induced arthritis assessed as reduction in serum IL6 level at 25 to 50 mg/kg, ig for 2 weeks by ELISA; format: functional, organism-based; summary of the method: as §2
[15] = molecular target: T2, Tumor necrosis factor (Mus musculus); assay: as §4; format: cell-based; summary of the method: as §5; remark: listed apart in the source
Mus musculus [16] = assay: Antiinflammatory activity in Balb/c mouse model of Imiquimod-induced psoriasis-like skin lesions assessed as reduction of spleen index at 25 to 50 mg/kg, ig; format: functional, organism-based; summary of the method: as §1
Mus musculus [17] = assay: Antiinflammatory activity in Balb/c mouse model of collagen-induced arthritis assessed as reduction in arthritic score at 25 to 50 mg/kg, ig for 2 weeks; format: functional, organism-based; summary of the method: as §2
Mus musculus [18] = assay: Antiinflammatory activity in Balb/c mouse model of endotoxemia assessed as reduction in lung damage at 25 mg/kg, ig pre-treated 2 hrs before LPS injection and measured 12 to 96 hrs post LPS challenge by H and E staining based histopathological analysis; format: functional, organism-based; summary of the method: as §3
Tumor necrosis factor [19] = molecular target: T1, Tumor necrosis factor; assay: Binding affinity to recombinant TNFalpha (unknown origin) expressed in Escherichia coli BL21 (DE3) assessed as inhibition of TNFR1 binding to immobilized TNF-alpha pre-incubated with TNFR1 for 20 mins followed by TNFalpha addition and measured after 120 mins by ELISA
Mus musculus [20] = assay: Antiinflammatory activity in Balb/c mouse model of collagen-induced arthritis assessed as reduction in degree of cartilage and bone destruction and inflammation at 25 to 50 mg/kg, ig for 2 weeks by H and E staining based histopathological analysis; format: functional, organism-based; summary of the method: as §2
Mus musculus [21] = assay: Antiinflammatory activity in Balb/c mouse model of Imiquimod-induced psoriasis-like skin lesions assessed as decrease in adjusted scale scores consisting of erythema, epidermal acanthosis, and lesions thickness at 25 to 50 mg/kg, ig; format: functional, organism-based; summary of the method: as §1
Tumor necrosis factor [22] = molecular target: T1, Tumor necrosis factor; assay: Binding affinity to recombinant TNFalpha (unknown origin) expressed in Escherichia coli BL21 (DE3) assessed as protection of TNF-alpha from protease mediated digestion at 2.5 to 20 uM
Summary of the method: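 DARTS assay on TNF-α (His6-tagged, expressed in E. coli BL21(DE3) and purified by Ni-affinity, anion exchange and size exclusion). Protein was treated with compound, then digested with pronase for 30 min. Remaining TNF-α was read out.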

Mus musculus [23] = assay: Antiinflammatory activity in Balb/c mouse assessed as inhibition of LPS-induced IL1-beta production at 25 to 50 mg/kg, po pre-treated 90 mins before LPS injection and measured after 4 hrs by sandwich ELISA; format: functional, organism-based; summary of the method: as §6
Mus musculus [24] = assay: Antiinflammatory activity in Balb/c mouse model of Imiquimod-induced psoriasis-like skin lesions assessed as inhibition of inflammation at 25 to 50 mg/kg, ig; format: functional, organism-based; summary of the method: as §1
[25] = Toxicity in mouse RAW264.7 cells at 5 to 20 uM; format: cell-based
Mus musculus [26] = assay: Antiinflammatory activity in Balb/c mouse model of endotoxemia assessed as increase in mouse survival at 25 mg/kg, ig pre-treated 2 hrs before LPS injection and measured 12 to 96 hrs post LPS challenge; format: functional, organism-based; summary of the method: as §3
Mus musculus [27] = assay: Antiinflammatory activity in Balb/c mouse model of collagen-induced arthritis assessed as reduction in serum IL-1beta level at 25 to 50 mg/kg, ig for 2 weeks by ELISA; format: functional, organism-based; summary of the method: as §2
Mus musculus [28] = assay: Antiinflammatory activity in Balb/c mouse model of Imiquimod-induced psoriasis-like skin lesions assessed as reduction of serum IL6 level at 25 to 50 mg/kg, ig after 7 days by ELISA; format: functional, organism-based; summary of the method: as §1
Mus musculus [29] = assay: Antiinflammatory activity in Balb/c mouse model of Imiquimod-induced psoriasis-like skin lesions assessed as reduction of histopathological changes at 25 to 50 mg/kg, ig by H and E staining based histopathological analysis; format: functional, organism-based; summary of the method: as §1
Tumor necrosis factor [30] = molecular target: T1, Tumor necrosis factor; assay: Binding affinity to recombinant TNFalpha (unknown origin) expressed in Escherichia coli BL21 (DE3) assessed as increase in Kd for TNF-alpha-TNFR1 binding at 10 uM pe-incubated for 15 mins before TNFR1 addition and measured after 15 mins by MST assay relative to control
Summary of the method: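 TNF-α (C-terminal His6, from E. coli BL21(DE3), purified by Ni-agarose, thrombin digest, anion exchange and size exclusion) at various concentrations was preincubated with 10 µM compound for 15 min at room temperature. The mix was added to an equal volume of RED-labelled TNFR1 in 20 mM HEPES pH 7.5, 0.05% Tween-20. MST was read at 22 °C (100% LED, 20% MST power) and KD was fitted.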

Mus musculus [31] = assay: Antiinflammatory activity in Balb/c mouse model of collagen-induced arthritis assessed as reduction in spleen index at 25 to 50 mg/kg, ig for 2 weeks; format: functional, organism-based; summary of the method: as §2

T1 sequence (P01375 whole entry): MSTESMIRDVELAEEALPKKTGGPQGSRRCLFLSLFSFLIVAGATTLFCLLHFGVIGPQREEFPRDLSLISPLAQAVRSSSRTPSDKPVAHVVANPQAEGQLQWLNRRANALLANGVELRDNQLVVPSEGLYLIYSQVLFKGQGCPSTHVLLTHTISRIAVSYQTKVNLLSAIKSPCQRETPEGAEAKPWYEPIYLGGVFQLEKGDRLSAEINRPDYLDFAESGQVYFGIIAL

Cn1c(SCC(=O)N2CC(=O)Nc3cc(C(F)(F)F)ccc32)nnc1-c1ccccc1Cl
Kd (Tumor necrosis factor [1]): Not Active

CC1CCc2c([nH]c3ccccc23)[C@H]1c1c(O)nc2n(c1=O)CCS2 (some centres not stated)
Kd (Tumor necrosis factor [1]): Not Active

O=c1c([C@H]2NCCc3c2[nH]c2ccccc32)c(O)[nH]c(=S)n1Cc1ccc(F)cc1
Kd (Tumor necrosis factor [1]): Not Active

C[C@]12C=CC(=O)C=C1CC[C@@H]1[C@@H]2C(=O)C[C@@]2(C)[C@H]1CC[C@]2(O)C(=O)CO
Activity (Mus musculus [2]): Active
Activity (Mus musculus [3]): Active
Activity (Mus musculus [4]): Active

O=C1C[C@H](Nc2ncnc3[nH]cnc23)CN1Cc1ccccc1
Activity (Mus musculus [5]): Dose-dependent effect
Activity (Mus musculus [6]): Dose-dependent effect
Activity (Mus musculus [7]): Active
inhibition [8]: Dose-dependent effect
Activity (Mus musculus [9]): Active
inhibition [10]: Active
T (Tumor necrosis factor [11]): 94 °C
inhibition (Mus musculus [12]): Active
Activity (Mus musculus [13]): Dose-dependent effect
Activity (Mus musculus [14]): Dose-dependent effect
inhibition [15]: Active
Kd (Tumor necrosis factor [1]; read-out: Kd): 82.1 µM
Activity (Mus musculus [16]): Active
Activity (Mus musculus [17]): Active
Activity (Mus musculus [18]): Active
IC50 (Tumor necrosis factor [19]): 0.109 µM
Activity (Mus musculus [20]): Active
Activity (Mus musculus [21]): Active
Activity (Tumor necrosis factor [22]): Dose-dependent effect
inhibition (Mus musculus [23]): Active
Activity (Mus musculus [24]): Active
IC50 [25]: > 100 µM
Activity (Mus musculus [26]): Active
Activity (Mus musculus [27]): Dose-dependent effect
Activity (Mus musculus [28]): Dose-dependent effect
Activity (Mus musculus [29]): Active
fold change (FC) (Tumor necrosis factor [30]): 18
Activity (Mus musculus [31]): Active

O=C(CCc1ccccc1)[C@H]1Cc2[nH]cnc2CN1C(=O)c1cccs1
Kd (Tumor necrosis factor [1]): Not Active

O=c1c([C@H]2NCCc3c2[nH]c2ccccc32)c(O)[nH]c(=S)n1-c1ccc2ccccc2c1
Kd (Tumor necrosis factor [1]): Not Active

Cc1cc(C)cc(-n2c(O)c([C@H]3NCCc4c3[nH]c3ccccc43)c(O)nc2=S)c1
Kd (Tumor necrosis factor [1]): Not Active
